Data published in article PMC11094421 (Clinical Cancer Research, 2024).

Assays:
[1] = Treatment-emergent adverse events, first-in-human dose-escalation study; type: in vivo
Procedure, shortened: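 Safety set comprised all patients given ≥1 dose (N = 55; 5–270 mg, QD or BID schedules). TEAEs were counted from the first dose until 30 days after the last. Baseline was the last value before the first dose.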

[2] = Dose-limiting toxicities, MTD and RDE; type: in vivo, human
Procedure, shortened: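 Patients with metastatic or locally advanced unresectable solid tumors received test compound alone, fasting, QD from 5 mg upward, plus 2 weeks on/1 week off and 150 mg BID 4 days on/3 days off schedules. The DLT window was 21 days with a 30% target DLT rate. A Bayesian 2-parameter logistic model with overdose control and a schedule covariate gave posterior DLT probabilities (mean, percentiles). Analysis set N = 52.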

[3] = Noncompartmental PK of tuvusertib in plasma; type: in vivo, human
[4] = system: immune cell subsets; experiment: Immunophenotyping of whole blood by flow cytometry; type: in vivo, human; settings: doses ≥130 mg, on-treatment period; full recovery during treatment breaks
[5] = system: circulating tumor DNA; experiment: Molecular response in plasma ctDNA; type: in vivo, human
[6] = system: patients with advanced solid tumors; experiment: Objective response according to RECIST v1.1; type: in vivo, human
Procedure, shortened: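 Investigator-assessed objective response per RECIST v1.1, based on change in the sum of longest diameters of target lesions. Patients received the test compound once or twice daily on continuous or intermittent schedules.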

[7] = system: ATM^mut non–small cell lung cancer (NSCLC) xenograft model; settings: monotherapy; Supplementary Fig. S1; cited from earlier work
[8] = system: ARID1A^mut gastric cancer xenograft model; settings: monotherapy; Supplementary Fig. S1; cited from earlier work
[9] = system: xenograft models of BRCA^mut high-grade serous ovarian cancer; settings: monotherapy and combination with niraparib; cited from earlier work
[10] = lartesertib, niraparib, cisplatin, gemcitabine, irinotecan; preclinical; cited from earlier work

## Cn1cncc1-c1c(F)cncc1NC(=O)c1c(N)nn2cc(F)cnc12 [Tuvusertib]
[1]; Any grade, all doses, N = 55
  Anemia TEAE: 39 (71) n (%)
  Constipation TEAE: 13 (24) n (%)
  Fatigue TEAE: 22 (40.0) n (%)
  Nausea TEAE: 34 (62) n (%)
  Vomiting TEAE: 21 (38) n (%)
[1]; Grade ≥3, all doses, N = 55
  Anemia TEAE: 20 (36) n (%)
  Constipation TEAE: 0 n (%)
  Fatigue TEAE: 1 (2) n (%)
  Nausea TEAE: 0 n (%)
  Vomiting TEAE: 3 (6) n (%)
[1]; across all dose levels
  treatment-related AE anemia: 67%
  treatment-related AE fatigue: 38%
  treatment-related AE vomiting: 33%
[1]; all doses
  TEAEs assessed as related to tuvusertib: 87%
  abnormal ECG readings, vital signs, high-grade laboratory abnormalities: No clinically significant abnormal ECG readings, vital signs or high-grade laboratory abnormalities were observed
  patients who experienced at least one TEAE: 95%
[1]; all doses, N = 55
  Any grade ≥3 TEAE: 26 (47) n (%)
  Any serious TEAE: 15 (27) n (%)
  Grade ≥3 TEAE related to tuvusertib: 19 (35) n (%)
  Serious TEAE related to tuvusertib: 3 (6) n (%)
  TEAE leading to permanent tuvusertib discontinuation: 3 (6) n (%)
  TEAE leading to temporary tuvusertib discontinuation: 26 (47) n (%)
  TEAEs related to tuvusertib: 48 (87) n (%)
[1]; all doses, N = 55, safety analysis set
  Any TEAE: 52 (95) n (%)
[1]; at the MTD (n = 11)
  constipation TEAE of any grade: 36%
  nausea TEAE of any grade: 55%
  vomiting TEAE of any grade: 36%
[1]; at the RDE
  grade ≥3 TEAE anemia: none seen
[1]; at the RDE (n = 7)
  nausea TEAE of any grade: 71%
[1]; overall
  anemia TEAE of any grade: 71%
  fatigue TEAE of any grade: 40%
  grade ≥3 TEAE lymphocyte count decreased: 7%
  grade ≥3 TEAE neutrophil count decreased: 7%
  nausea TEAE of any grade: 62%
[1]; overall, majority at doses ≥ MTD
  grade ≥3 TEAE anemia: 36%
[1]; reported at dose levels exceeding the MTD
  Grade ≥4 platelet count decreased: 4%
[2]; 130 mg QD
  DLT anemia requiring blood transfusion: 1/8
[2]; 150 mg BID 4 days on/3 days off
  DLT anemia requiring blood transfusion: 3/4
[2]; 180 mg QD
  DLT anemia requiring blood transfusion: 3/10
[2]; 180 mg QD continuously
  median estimated DLT probability: 23%
  upper boundary of the one-sided 95% credible interval of DLT probability: 37%
[2]; 220 mg QD 2 weeks on/1 week off
  DLT anemia requiring blood transfusion: 2/6
[2]; 270 mg QD
  DLT anemia requiring blood transfusion: 1/4
  DLT upper gastrointestinal hemorrhage and decreased platelet counts (one each): 2/4
[2]; as assessed by the SMC, observation period 21 days
  patients who experienced DLTs: Eleven
[2]; intermittent 2 weeks on/1 week off schedule, no MTD formally established
  median estimated DLT probability: < 20%
[2]; of eleven patients with DLTs
  DLTs that were events of anemia requiring blood transfusion: 10
[3]; 5 to 270 mg
  dose proportionality of exposure: approximately dose proportional up to 180 mg QD and slightly more than proportional at higher doses
[3]; cycle 1
  PK steady-state conditions achieved: ≤ 8 days
[3]; human, plasma, oral
  half-life: 1.2 to 5.6 h
[3]; human, plasma, po
  Tmax: 0.5 to 3.5 h
[4]
  monocytes and NK cell subsets: Transient decreases
[5]; ARID1A
  Complete MRs for any mutations: 2/8
[5]; ATRX
  Complete MRs for any mutations: 2/5
[5]; BRCA1/2
  Complete MRs for any mutations: 2/11
[5]; DAXX
  Complete MRs for any mutations: 2/3
[5]; breast cancer, 1/3
  MRs by tumor type: 33%
[5]; other tumor types, 4/21
  MRs by tumor type: 19%
[5]; ovarian cancer, 5/10
  MRs by tumor type: 50%
[5]; patients treated with more than 130 mg QD, 14/37
  MRs observed (patients): 38%
[5]; patients with MRs, 7/14
  patients showing a reduction in sum of tumor diameter: 50%
[5]; patients without MRs, 8/33
  patients showing a reduction in sum of tumor diameter: 24%
[5]; the 10 patients who received lower doses
  MRs observed (patients): none
[6]; 15 patients, all doses
  patients with stable disease (RECIST v1.1): 27%
[6]; patient with unconfirmed partial response, 150 mg BID 4 days on/3 days off
  duration of disease stabilization: 9 months
[7]
  antitumor activity: antitumor activity as monotherapy
[8]
  antitumor activity: antitumor activity as monotherapy
[9]
  antitumor activity: antitumor activity as monotherapy and in combination with the PARP inhibitor niraparib
[10]
  synergy with other DDR-targeting treatments and DNA-damaging agents: pronounced synergy
